Data from ChEMBL document CHEMBL4680093 (J Med Chem, 2016).

Tests used:
[1] = In-vivo inhibition of 11beta-HSD1 activity in C57BL/6 mouse liver assessed as reduction in cortisone to-cortisol conversion at 3 mg/kg, po measured after 6 hrs by ELISA; assay type: functional; settings: C57BL/6, Liver
In short: (§1)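 Male C57BL/6 mice dosed orally once at 3, 10 or 30 mg/kg in sterile water containing 0.5% methylcellulose and 1% Tween80, then sacrificed at 2 or 6 h. Liver and epididymal fat pads incubated ex vivo in culture medium containing cortisone. Cortisol formed was measured by ELISA and reported as % inhibition versus vehicle.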

[2] = target: T1, Nuclear receptor subfamily 1 group I member 2 (Homo sapiens, UniProt O75469); test: Activation of PXR (unknown origin) at 10 uM relative to rifampicin; assay type: ADME
T1 sequence (O75469 whole entry): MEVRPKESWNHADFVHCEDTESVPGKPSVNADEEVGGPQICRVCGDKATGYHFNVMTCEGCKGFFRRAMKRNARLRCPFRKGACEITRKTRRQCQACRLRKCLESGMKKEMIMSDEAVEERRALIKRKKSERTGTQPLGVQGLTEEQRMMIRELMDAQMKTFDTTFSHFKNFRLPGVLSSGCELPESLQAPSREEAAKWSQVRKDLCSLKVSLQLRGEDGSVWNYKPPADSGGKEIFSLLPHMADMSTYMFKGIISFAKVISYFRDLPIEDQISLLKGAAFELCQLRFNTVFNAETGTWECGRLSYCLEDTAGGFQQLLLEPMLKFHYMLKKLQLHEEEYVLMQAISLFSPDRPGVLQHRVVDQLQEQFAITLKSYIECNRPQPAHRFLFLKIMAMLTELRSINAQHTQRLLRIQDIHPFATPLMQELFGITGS

[3] = Cmax in mouse at 5 mg/kg, po; assay type: ADME, organism-based; design: route oral, dose 5 mg/kg; settings: in vivo
Phosphodiesterase 4 = Phosphodiesterase 4 (Homo sapiens, UniProt P27815+Q08499+Q07343+Q08493); test: Inhibition of PDE4 (unknown origin); assay type: protein assay
[4] = Reduction in HbA1c level in C57BL/6-Lep^ob (ob/ob) mouse at 20 mg/kg, po dosed once daily for 25 days relative to control; assay type: functional; design: scale not given: the % may be the effect or the level left; settings: time 25 day
In short: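 Eight-week-old male ob/ob mice were dosed orally once daily for 25 days with vehicle (sterile water, 0.5% methylcellulose, 1% Tween80), test compound 20 mg/kg, metformin 300 mg/kg, or the combination. Baseline postprandial glucose and HbA1c were checked from tail-vein blood. Changes in HbA1c and non-fasting blood glucose were expressed relative to the vehicle group.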

Mus musculus [5] = test: In-vivo inhibition of 11beta-HSD1 activity in C57BL/6 mouse epididymal fat assessed as reduction in cortisone to-cortisol conversion at 3 to 30 mg/kg, po measured after 2 to 6 hrs by ELISA; assay type: functional, organism-based; settings: Epididymal fat pad, dose 3-30 mg/kg, time 2-6 hrs; in short: as §1
Mus musculus [6] = test: Improvement in lipid profile in C57BL/6-Lep^ob (ob/ob) mouse assessed as LDL cholesterol level at 20 mg/kg, po dosed once daily for 25 days co-treated with 300 mg/kg. po QD for 25 days metformin (reference value: 30.3 +/- 0.8 mg/dl); settings: time 25 day
Glucocorticoid receptor = target: T2, Glucocorticoid receptor (Homo sapiens, UniProt P04150); test: Agonist activity at glucocorticoid receptor (unknown origin)
T2 sequence (P04150 whole entry): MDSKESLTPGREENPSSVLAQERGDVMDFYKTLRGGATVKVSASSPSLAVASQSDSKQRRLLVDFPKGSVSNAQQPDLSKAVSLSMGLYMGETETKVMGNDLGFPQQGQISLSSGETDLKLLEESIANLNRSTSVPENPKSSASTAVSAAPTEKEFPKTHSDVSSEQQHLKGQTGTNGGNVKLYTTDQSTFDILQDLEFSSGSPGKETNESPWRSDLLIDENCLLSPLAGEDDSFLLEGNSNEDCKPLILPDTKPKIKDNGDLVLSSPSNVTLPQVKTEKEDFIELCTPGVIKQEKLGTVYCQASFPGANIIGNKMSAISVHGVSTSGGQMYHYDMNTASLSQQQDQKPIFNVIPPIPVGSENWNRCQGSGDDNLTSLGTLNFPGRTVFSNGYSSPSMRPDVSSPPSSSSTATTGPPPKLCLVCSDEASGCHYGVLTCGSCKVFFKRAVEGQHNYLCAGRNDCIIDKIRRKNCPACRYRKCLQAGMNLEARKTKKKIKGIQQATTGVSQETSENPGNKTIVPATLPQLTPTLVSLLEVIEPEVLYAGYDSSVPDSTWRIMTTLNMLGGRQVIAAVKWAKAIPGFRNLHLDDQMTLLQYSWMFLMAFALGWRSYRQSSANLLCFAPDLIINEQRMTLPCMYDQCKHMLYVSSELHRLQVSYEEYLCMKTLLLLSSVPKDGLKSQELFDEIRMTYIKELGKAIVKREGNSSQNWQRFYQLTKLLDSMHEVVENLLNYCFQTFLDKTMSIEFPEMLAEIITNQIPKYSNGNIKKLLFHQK

[7] = In-vivo inhibition of 11beta-HSD1 activity in C57BL/6 mouse liver assessed as reduction in cortisone to-cortisol conversion at 10 mg/kg, po measured after 2 hrs by ELISA; assay type: functional; settings: C57BL/6, Liver
[8] = Toxicity in dog assessed as induction of abnormal changes in respiratory system up to 400 mg/kg, po; assay type: organism-based, Canis lupus familiaris; settings: in vivo
In short: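 Dogs fitted with telemetry were given oral doses of up to 400 mg/kg. Cardiovascular and respiratory systems were monitored for abnormal changes.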

[9] = Inhibition of PDE3 (unknown origin); design: species or system Homo sapiens
[10] = In-vivo inhibition of 11beta-HSD1 activity in C57BL/6 mouse liver assessed as reduction in cortisone to-cortisol conversion at 30 mg/kg, po measured after 6 hrs by ELISA; assay type: functional; settings: C57BL/6, Liver; in short: as §1
[11] = Protein binding in mouse plasma; assay type: ADME, cell-free; settings: read-out: PPB
Erythrocyte = test: Genotoxicity in mouse erythrocytes by micronucleus test; assay type: toxicity, cell-based
[12] = Drug level in mouse liver at 10 mg/kg, po measured after 2 hrs post dose; assay type: ADME, organism-based; settings: in vivo
In short: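 C57BL/6 mice given a single oral 10 mg/kg dose in 0.5% methylcellulose plus 1% Tween80. Sacrifice at 2 h post-dose, with collection of brain, liver, adipose and plasma. Compound concentration expressed as nmol/g, along with tissue/plasma ratio.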

[13] = Tmax in rat at 5 mg/kg, po; assay type: ADME, organism-based; settings: in vivo
In short: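 Single-dose PK study. The iv dose was given in 10% hydroxypropyl-β-cyclodextrin and the oral dose in 0.5% methylcellulose/1% Tween80. Mouse and rat received 1 mg/kg iv and 5 mg/kg po. Dog received 0.5 mg/kg iv and 4 mg/kg po. CL, Vss, t1/2, AUC, Cmax, tmax and F were derived.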

[14] = Half life in mouse at 1 mg/kg, iv; assay type: ADME, organism-based; settings: in vivo
[15] = Protein binding in human plasma; assay type: ADME, cell-free; settings: read-out: PPB
[16] = Toxicity in male dog during 4-week repeated once daily oral-dose toxicity study; design: species or system Canis lupus familiaris; settings: in vivo, time 4 weeks
In short: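 Dogs of both sexes were dosed orally once daily for 4 weeks at 25, 100 and 400 mg/kg. Toxicity was assessed and the NOAEL determined.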

Structure (SMILES): C[C@@H]1CN(c2ccc(S(C)(=O)=O)cc2F)CCN1c1nccc(C(=O)NC2C3CC4CC2CC(O)(C4)C3)n1 (some centres undefined)
- inhibition in vivo at 3 mg/kg [1]: 71%
- Activity [2]: 0%
- Cmax [3]: 2210 ng/mL
- IC50 (Phosphodiesterase 4): 5.2 µM
- Activity [4]: 1.2%
- inhibition (Mus musculus [5]): Dose-dependent effect
- Activity (Mus musculus [6]): 17.2 mg/dL
- EC50 (Glucocorticoid receptor): > 5 µM
- inhibition in vivo at 10 mg/kg [7]: 86%
- Activity [8]: Non-Toxic
- IC50 [9]: 5.4 µM
- inhibition in vivo at 30 mg/kg [10]: 92%
- fraction unbound [11]: 0.01
- Activity (Erythrocyte): Non-Toxic
- Drug uptake [12]: 31 nmol/g
- Tmax [13]: 1.3 h
- half-life [14]: 1.7 h
- fraction unbound [15]: 0.01
- NOAEL at 672 h [16]: 400 mg/kg
